This passage reports inhibition in vivo and IC50 results from ChEMBL document CHEMBL4477178, “Biflorin, Isolated from the Flower Buds of Syzygium aromaticum L., Suppresses LPS-Induced Inflammatory Mediators via STAT1 Inactivation in Macrophages and Protects Mice from Endotoxin Shock” (J Nat Prod, 2016).

Experiment [1] concerns Rattus norvegicus. The experiment is described as follows: Antiinflammatory activity in Sprague-Dawley rat assessed as inhibition of croton oil-induced ear edema at 100 mg/kg, po administered 1 hr before croton oil challenge measured after 3 hrs post challenge. The experiment is classed as functional. An outline of the steps:
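Croton-oil ear edema in male SD rats: ibuprofen 100 mg/kg p.o. given as reference. Croton oil (5% in 100 μL acetone) applied to the right ear, acetone to the left. Thickness of 6 mm ear punches measured 3 h after application; seven rats per group.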

The test system of experiment [2] is Rattus norvegicus. The experiment is described as follows: Antiinflammatory activity in Sprague-Dawley rat assessed as reduction in carrageenan induced paw edema at 100 mg/kg, po administered 1 hr before carrageenan challenge measured at 3 hrs post challenge. The class given is functional. The essentials:
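Carrageenan paw edema in SD rats: ibuprofen 100 mg/kg p.o. as reference. Carrageenan (1% in saline, 0.1 mL) injected into the right hind paw. Volume measured by plethysmometer at 1, 3 and 5 h; seven rats per group.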

For experiment [3], the system named is RAW264.7. Kind of experiment: Antiinflammatory activity in mouse RAW264.7 cells assessed as inhibition of LPS-induced PGE2 production preincubated for 1 hr followed by LPS challenge for 24 hrs by ELISA method. The class given is functional, cell-based. The essentials: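 RAW 264.7 cells in DMEM with 10% FBS, plated at 2 × 10^5 cells/mL and incubated overnight. Pretreated with compound (15, 30 or 60 μM) for 1 h, then LPS 10 ng/mL for 24 h. PGE2 measured by competitive colorimetric ELISA, TNF-α and IL-6 by ELISA, in diluted medium. NS-398 3 μM as positive control for PGE2. Mean ± SD, three independent experiments; IC50 given for PGE2.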

Experiment [4] relates to RAW264.7. The experiment is described as follows: Antiinflammatory activity in mouse RAW264.7 cells assessed as inhibition of LPS-induced nitric oxide production preincubated for 1 hr followed by LPS challenge for 24 hrs by Griess assay. The experiment is classed as functional, cell-based. An outline of the steps:
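RAW 264.7 cells plated at 2 × 10^5 cells/mL and incubated overnight. Compound given at 15, 30 or 60 μM for 1 h, then LPS 10 ng/mL for 24 h. Nitrite in the medium measured by Griess reagent (10 min, room temperature, A540) against a NaNO2 standard. L-NIL 20 μM as positive control; IC50 derived; three independent experiments.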

With `CC(C)Cc1ccc(C(C)C(=O)O)cc1` (centres undefined) [IBUPROFEN], the values for the inhibition in vivo at 100 mg/kg with Rattus norvegicus [1] and in the experiment on Rattus norvegicus [2] were 78.2% and 68%, respectively.
With `Cc1cc(=O)c2c(O)cc(O)c([C@@H]3O[C@H](CO)[C@@H](O)[C@H](O)[C@H]3O)c2o1`, the IC50 in the experiment on RAW264.7 [3] was 46 µM; in the experiment on RAW264.7 [4], above 60 µM.
